Among the data in ChEMBL document CHEMBL1131333, “2-Iminohomopiperidinium salts as selective inhibitors of inducible nitric oxide synthase (iNOS)” (J Med Chem, 1998) are IC50 and inhibition values, retold here.

Structures are written as SMILES.

Sequence of Nitric oxide synthase, inducible (Homo sapiens, UniProt P35228) (P35228 whole entry): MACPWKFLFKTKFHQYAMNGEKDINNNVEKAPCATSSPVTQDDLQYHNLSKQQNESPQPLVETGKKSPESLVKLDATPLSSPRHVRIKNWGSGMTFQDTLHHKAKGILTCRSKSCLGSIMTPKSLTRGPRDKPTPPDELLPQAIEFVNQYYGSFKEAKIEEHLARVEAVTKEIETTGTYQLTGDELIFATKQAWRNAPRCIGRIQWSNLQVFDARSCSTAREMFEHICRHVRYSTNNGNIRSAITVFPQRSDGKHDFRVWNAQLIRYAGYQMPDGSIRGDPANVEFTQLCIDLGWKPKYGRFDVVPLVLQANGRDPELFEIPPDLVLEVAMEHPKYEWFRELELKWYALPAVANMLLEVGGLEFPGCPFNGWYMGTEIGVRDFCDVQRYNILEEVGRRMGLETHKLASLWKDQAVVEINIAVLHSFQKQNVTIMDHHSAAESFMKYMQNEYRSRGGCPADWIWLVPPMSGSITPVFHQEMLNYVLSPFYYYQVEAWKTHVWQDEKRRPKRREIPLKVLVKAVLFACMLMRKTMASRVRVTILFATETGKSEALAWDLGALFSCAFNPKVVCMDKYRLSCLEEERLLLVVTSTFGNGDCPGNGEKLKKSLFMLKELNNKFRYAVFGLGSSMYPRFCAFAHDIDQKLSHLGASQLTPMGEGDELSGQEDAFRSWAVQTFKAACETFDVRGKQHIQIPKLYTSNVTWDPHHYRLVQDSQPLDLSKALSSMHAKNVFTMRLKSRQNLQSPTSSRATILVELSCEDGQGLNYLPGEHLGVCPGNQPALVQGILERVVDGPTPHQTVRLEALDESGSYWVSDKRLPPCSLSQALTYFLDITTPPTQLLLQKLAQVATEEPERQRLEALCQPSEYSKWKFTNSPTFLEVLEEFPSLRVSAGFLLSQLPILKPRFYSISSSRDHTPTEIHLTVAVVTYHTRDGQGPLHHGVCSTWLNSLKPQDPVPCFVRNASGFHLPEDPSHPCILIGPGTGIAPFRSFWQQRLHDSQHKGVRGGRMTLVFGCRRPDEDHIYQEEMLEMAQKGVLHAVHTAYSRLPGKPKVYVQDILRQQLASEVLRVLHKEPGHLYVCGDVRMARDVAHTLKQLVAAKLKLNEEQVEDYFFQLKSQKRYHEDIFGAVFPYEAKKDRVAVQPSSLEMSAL
Sequence of Nitric oxide synthase, inducible (Rattus norvegicus) (Q06518 whole entry): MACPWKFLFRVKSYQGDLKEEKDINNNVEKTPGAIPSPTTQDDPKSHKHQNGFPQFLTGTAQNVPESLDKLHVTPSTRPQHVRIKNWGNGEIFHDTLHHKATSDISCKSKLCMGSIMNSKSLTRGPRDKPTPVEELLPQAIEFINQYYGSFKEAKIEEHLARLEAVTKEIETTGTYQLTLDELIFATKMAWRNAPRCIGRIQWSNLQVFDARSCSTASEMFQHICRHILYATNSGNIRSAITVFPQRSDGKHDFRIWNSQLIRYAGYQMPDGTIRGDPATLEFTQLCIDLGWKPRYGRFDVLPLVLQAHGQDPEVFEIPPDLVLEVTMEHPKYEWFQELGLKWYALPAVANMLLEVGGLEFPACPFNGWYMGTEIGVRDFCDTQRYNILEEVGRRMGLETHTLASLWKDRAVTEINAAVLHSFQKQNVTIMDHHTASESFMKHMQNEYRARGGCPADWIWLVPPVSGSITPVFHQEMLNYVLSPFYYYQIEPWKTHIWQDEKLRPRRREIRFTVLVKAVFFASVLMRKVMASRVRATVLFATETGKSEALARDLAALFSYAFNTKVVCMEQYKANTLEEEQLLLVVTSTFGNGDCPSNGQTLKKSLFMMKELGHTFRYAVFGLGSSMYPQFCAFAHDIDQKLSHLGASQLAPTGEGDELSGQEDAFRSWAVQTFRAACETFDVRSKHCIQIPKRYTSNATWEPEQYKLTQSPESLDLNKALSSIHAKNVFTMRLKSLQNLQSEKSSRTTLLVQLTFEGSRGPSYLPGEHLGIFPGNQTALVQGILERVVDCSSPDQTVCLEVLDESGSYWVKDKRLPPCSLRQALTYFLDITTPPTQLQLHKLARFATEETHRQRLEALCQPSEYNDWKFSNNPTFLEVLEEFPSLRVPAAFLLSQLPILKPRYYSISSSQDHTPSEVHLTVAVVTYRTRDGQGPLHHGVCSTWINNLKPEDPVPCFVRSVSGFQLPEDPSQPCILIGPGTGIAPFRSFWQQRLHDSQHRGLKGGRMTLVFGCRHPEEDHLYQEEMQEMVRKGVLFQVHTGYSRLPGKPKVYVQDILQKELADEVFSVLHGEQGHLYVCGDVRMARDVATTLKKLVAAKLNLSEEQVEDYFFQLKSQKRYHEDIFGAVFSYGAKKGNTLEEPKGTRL

The target in one experiment is T1, Nitric oxide synthase 1 (Homo sapiens, UniProt P29475). Briefly: Inhibitory activity evaluated from soluble cell extract of Neuronal nitric oxide synthase and partially purified by DEAE-sepharose chromatography.
T1 sequence (P29475 whole entry): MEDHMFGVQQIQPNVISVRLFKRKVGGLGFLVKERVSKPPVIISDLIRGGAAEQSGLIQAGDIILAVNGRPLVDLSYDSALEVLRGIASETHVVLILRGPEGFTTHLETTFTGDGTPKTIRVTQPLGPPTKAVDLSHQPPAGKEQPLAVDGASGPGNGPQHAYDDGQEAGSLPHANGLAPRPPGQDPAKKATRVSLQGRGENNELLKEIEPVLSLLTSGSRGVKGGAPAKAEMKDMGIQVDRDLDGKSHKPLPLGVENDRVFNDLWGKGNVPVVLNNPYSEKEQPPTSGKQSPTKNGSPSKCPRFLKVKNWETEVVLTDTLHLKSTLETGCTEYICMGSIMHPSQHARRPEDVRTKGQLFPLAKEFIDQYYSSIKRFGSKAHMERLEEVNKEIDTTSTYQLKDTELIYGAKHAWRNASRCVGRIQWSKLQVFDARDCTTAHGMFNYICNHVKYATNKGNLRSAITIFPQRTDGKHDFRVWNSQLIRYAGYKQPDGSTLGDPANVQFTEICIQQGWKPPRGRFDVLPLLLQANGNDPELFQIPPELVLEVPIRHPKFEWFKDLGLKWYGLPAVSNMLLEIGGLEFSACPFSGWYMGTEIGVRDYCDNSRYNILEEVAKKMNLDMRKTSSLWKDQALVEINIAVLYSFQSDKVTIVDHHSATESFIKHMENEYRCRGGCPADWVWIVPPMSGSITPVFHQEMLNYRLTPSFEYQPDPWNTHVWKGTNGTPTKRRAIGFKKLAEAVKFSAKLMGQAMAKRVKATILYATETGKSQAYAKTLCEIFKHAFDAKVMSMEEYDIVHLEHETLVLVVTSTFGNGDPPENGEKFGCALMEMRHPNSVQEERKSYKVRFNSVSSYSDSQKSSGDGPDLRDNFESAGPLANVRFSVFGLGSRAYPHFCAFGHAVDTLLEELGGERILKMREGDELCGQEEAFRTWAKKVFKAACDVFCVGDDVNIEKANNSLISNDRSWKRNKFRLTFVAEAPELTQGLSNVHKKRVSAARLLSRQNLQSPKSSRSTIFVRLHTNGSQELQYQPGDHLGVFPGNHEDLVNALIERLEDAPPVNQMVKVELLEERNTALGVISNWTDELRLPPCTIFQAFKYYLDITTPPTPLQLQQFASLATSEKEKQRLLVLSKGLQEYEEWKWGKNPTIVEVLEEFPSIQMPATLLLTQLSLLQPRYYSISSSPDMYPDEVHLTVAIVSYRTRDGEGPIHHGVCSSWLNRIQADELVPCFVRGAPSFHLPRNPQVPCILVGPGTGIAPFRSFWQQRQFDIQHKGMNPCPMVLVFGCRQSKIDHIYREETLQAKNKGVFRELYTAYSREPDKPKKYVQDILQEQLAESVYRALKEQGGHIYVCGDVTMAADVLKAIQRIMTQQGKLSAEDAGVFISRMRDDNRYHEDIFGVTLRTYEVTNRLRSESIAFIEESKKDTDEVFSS
`C=CCC1CCCCN=C1N` (configuration not stated) gave an IC50 of 16 µM.
`CCC1CCCCN=C1N` (configuration not stated): the concentration for half-maximal inhibition (IC50) worked out at 2.4 µM. This IC50 lies about 6.7-fold lower than the previous one.
The same measure, in the same setting: the value for `CC1CCN=C(N)CC1` (configuration not stated) was 11 µM.

The target of a further experiment is T1, Nitric oxide synthase 1. Briefly: Inhibitory activity evaluated from soluble cell extract of human nNeuronal nitric oxide synthase and partially purified by DEAE-sepharose chromatography. The method, boiled down:
(§1)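 Recombinant human iNOS, eNOS or nNOS expressed in Sf9 cells (baculovirus). L-[3H]arginine to [3H]citrulline conversion in Tris pH 7.6 with BSA, DTT, CaCl2, FAD, tetrahydrobiopterin, NADPH and 30 μM final L-arginine. Calmodulin at 40 nM final for eNOS and nNOS only. 15 min at 37 °C, stopped with EGTA/HEPES pH 5.5, Dowex separation, scintillation counting. At least duplicate.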
On to `CCCCC1CCCCC(N)=N1` (configuration not stated), for which the midpoint of inhibition, the IC50, lay at 0.85 µM.
On the same count and under the same terms, the value for `C[C@@H]1CCCC(N)=NC1` was 3.8 µM.

The next experiment has as its target T1, Nitric oxide synthase 1. Briefly: Inhibitory activity evaluated from soluble cell extract of human Neuronal nitric oxide synthase and partially purified by DEAE-sepharose chromatography. An outline of the steps:
as §1
Regarding `NC1=NC(c2ccccc2)CCCC1` (configuration not stated), the IC50 worked out at 6.6 µM. This lies in the single-digit micromolar range.
The same measure, in the same setting: as for `CCC(CC)CC1CCCCC(N)=N1` (configuration not stated), the figure is 5.4 µM.

The target of another experiment is T2, Nitric oxide synthase, inducible (Mus musculus, UniProt P29477).
T2 sequence (P29477 whole entry): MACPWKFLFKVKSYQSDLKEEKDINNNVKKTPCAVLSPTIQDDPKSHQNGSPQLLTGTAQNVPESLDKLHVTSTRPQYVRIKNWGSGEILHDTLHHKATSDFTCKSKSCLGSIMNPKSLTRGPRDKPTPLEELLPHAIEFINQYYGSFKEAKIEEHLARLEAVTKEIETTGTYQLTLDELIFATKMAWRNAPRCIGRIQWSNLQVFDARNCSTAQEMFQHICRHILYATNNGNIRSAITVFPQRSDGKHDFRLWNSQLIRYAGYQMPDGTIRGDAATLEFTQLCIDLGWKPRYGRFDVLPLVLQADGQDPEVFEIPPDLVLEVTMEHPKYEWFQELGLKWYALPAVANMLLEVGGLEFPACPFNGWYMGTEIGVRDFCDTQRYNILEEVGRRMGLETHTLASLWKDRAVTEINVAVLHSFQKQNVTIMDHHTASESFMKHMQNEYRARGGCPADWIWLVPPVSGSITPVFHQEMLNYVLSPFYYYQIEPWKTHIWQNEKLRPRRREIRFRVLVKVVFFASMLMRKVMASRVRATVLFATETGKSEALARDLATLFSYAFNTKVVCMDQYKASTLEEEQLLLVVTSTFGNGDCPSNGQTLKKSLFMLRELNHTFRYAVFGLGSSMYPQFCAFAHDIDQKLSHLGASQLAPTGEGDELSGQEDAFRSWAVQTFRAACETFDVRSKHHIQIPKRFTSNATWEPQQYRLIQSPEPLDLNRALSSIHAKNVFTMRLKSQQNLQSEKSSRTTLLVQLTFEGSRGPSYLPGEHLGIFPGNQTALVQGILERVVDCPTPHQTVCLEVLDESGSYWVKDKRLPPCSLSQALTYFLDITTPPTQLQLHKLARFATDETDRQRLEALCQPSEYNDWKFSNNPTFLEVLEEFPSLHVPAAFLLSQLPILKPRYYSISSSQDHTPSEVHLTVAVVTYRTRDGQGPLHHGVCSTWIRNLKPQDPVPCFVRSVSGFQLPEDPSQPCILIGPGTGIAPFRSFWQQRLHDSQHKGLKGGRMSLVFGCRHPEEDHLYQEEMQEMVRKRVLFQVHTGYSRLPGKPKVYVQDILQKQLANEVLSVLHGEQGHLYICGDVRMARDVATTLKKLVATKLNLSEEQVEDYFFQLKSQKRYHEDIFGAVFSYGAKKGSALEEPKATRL
Briefly: The ability of compound to inhibit mouse Inducible nitric oxide synthase in LPS stimulated mouse RAW cells was determined. Format: cell-based. The method, boiled down:
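RAW 264.7 cells plated at 2×10^5/well and induced 17 h with 10 μg/mL LPS (E. coli O111:B4). Washed, preincubated 1 h on ice in Krebs Ringer/HEPES pH 7.5 with glucose, 30 μM L-arginine and five inhibitor concentrations, then 2 h at 37 °C. Nitrite measured fluorometrically.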
With `C=CCC1CCCCN=C1N` (configuration not stated), the half-inhibitory concentration (IC50) is 19 µM.
As to `CCCCC1CCCCC(N)=N1` (configuration not stated), the IC50 turned out to be 1.6 µM.
`NC1=NC(c2ccccc2)CCCC1` (configuration not stated) displayed an IC50 of 31 µM. This IC50 is about 19-fold higher than that of the molecule before.
For the molecule `CC1CCN=C(N)CC1` (configuration not stated), the IC50 was found to be 24 µM. This IC50 and that of the molecule before are within 1.5-fold of each other.
On the same count and under the same terms, as for `CCC(CC)CC1CCCCC(N)=N1` (configuration not stated), the figure is 3.3 µM; as for `NC1=NCCCCC1`, 54 µM.

A further experiment deals with Nitric oxide synthase, inducible (Rattus norvegicus) (UniProt Q06518). Briefly: The ability of compounds to inhibit Inducible nitric oxide synthase in LPS-treated male Lewis rats at 10 mg/kg dose. Format: organism-based. The arrangement: dose 10 mg/kg. The method, boiled down:
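Rats dosed 10 mg/kg orally by gavage 1 h before LPS (10 mg/kg ip). Blood taken 5 h after LPS; plasma filtered through a 10 000 MW cutoff filter, and nitrite/nitrate measured fluorometrically. Percent inhibition calculated relative to rats given LPS alone.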
For `CCCCC1CCCCC(N)=N1` (configuration not stated), the inhibition turned out to be 60%.
`C=CCC1CCCCC(N)=N1` (configuration not stated) had an inhibition of 80%.
Molecule `CCCC1CCCCC(N)=N1` (configuration not stated) displayed an inhibition of 85%.

The target of another experiment is T3, Nitric oxide synthase 3 (Homo sapiens, UniProt P29474).
T3 sequence (P29474 whole entry): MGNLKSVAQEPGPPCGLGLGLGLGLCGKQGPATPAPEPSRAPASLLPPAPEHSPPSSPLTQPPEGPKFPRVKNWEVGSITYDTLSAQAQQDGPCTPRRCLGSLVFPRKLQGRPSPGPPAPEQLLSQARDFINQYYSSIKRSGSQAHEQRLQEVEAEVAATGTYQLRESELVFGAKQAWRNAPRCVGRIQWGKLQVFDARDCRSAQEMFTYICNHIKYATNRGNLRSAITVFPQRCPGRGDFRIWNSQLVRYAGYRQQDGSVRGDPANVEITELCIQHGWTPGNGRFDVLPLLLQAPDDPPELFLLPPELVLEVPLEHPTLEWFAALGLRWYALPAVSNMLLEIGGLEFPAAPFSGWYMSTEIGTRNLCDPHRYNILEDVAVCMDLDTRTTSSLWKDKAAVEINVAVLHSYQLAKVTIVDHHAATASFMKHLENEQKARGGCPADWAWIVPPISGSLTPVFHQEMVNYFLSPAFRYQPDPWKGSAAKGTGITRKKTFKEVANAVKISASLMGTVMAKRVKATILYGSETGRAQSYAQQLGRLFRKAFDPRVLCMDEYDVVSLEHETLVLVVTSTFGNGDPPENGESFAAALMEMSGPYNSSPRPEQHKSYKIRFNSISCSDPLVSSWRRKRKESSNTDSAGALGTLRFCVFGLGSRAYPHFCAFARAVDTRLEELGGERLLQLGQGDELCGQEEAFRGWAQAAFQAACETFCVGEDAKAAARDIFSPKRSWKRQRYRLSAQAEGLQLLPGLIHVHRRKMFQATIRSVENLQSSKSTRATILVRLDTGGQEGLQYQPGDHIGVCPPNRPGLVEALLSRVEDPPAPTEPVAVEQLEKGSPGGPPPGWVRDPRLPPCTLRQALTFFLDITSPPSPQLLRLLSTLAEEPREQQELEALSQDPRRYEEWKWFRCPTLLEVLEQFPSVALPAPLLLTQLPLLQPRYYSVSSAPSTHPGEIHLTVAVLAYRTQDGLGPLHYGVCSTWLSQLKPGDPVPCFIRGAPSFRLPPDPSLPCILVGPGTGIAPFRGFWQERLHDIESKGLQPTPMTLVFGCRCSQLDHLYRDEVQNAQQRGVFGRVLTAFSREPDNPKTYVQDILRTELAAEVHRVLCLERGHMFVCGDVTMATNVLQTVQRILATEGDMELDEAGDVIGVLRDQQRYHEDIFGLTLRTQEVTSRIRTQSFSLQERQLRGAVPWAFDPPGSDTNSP
Briefly: Inhibitory activity evaluated from soluble cell extract of human endothelia constitutive enzyme (Endothelial nitric oxide synthase) and partially purified by DEAE-sepharose chromatography. An outline of the steps: as §1
The molecule `C=CCC1CCCCN=C1N` (configuration not stated) displayed an IC50 of 380 µM.
Regarding `CCCCC1CCCCC(N)=N1` (configuration not stated), the IC50 stood at 103 µM. Against the preceding molecule, the IC50 is about 3.7-fold lower.
Still for that read-out and setting: as for `NC1=NC(c2ccccc2)CCCC1` (configuration not stated), the figure is 215 µM.
For `CCC1CCCCN=C1N` (configuration not stated), 38 µM corresponded to half-maximal inhibition (IC50).
With `C=CCC1CCCCC(N)=N1` (configuration not stated), it took 21 µM to reach half-maximal inhibition (IC50). This IC50 lies about 1.8-fold lower than the previous one.
Still for that read-out and setting: the value for `C[C@@H]1CCCC(N)=NC1` was 39 µM; that for `CCCC1CCCCC(N)=N1` (configuration not stated) was 9.5 µM.
In the case of `CC1CCN=C(N)CC1` (configuration not stated), 39 µM corresponded to half-maximal inhibition (IC50).
Still for that read-out and setting: as for `CCC(CC)CC1CCCCC(N)=N1` (configuration not stated), the figure is 660 µM; as for `NC1=NCCCCC1`, 15 µM.

In a further experiment the target is Nitric oxide synthase, inducible (Homo sapiens, UniProt P35228). Briefly: Inhibitory activity evaluated for soluble cell extract of human Inducible nitric oxide synthase and partially purified by DEAE-sepharose chromatography. An outline of the steps:
as §1
In the case of `C=CCC1CCCCN=C1N` (configuration not stated), the half-inhibitory concentration (IC50) is 5.8 µM.
The molecule `CCCCC1CCCCC(N)=N1` (configuration not stated) returned an IC50 of 0.5 µM.
On the same count and under the same terms, as for `NC1=NC(c2ccccc2)CCCC1` (configuration not stated), the figure is 14 µM; as for `CC1CCN=C(N)CC1` (configuration not stated), 5.8 µM.
Molecule `CCC(CC)CC1CCCCC(N)=N1` (configuration not stated) came in with an IC50 of 2.1 µM. This IC50 is about 2.8-fold lower than that of the molecule before.
For the molecule `NC1=NCCCCC1`, the midpoint of inhibition, the IC50, lay at 2.1 µM.
